Assay results published in ChEMBL document CHEMBL2311442, “Identification of novel antimycobacterial chemical agents through the in silico multi-conformational structure-based drug screening of a large-scale chemical library” (Eur J Med Chem, 2013).
Active and inactive are the calls of the source. The rule behind the calls is not given here.

How the values were obtained:
[1] = biological target: T1, Thymidylate kinase (Mycobacterium tuberculosis, UniProt P9WKE1); experiment: Inhibition of Mycobacterium tuberculosis thymidine monophosphate kinase
T1 sequence (P9WKE1 whole entry): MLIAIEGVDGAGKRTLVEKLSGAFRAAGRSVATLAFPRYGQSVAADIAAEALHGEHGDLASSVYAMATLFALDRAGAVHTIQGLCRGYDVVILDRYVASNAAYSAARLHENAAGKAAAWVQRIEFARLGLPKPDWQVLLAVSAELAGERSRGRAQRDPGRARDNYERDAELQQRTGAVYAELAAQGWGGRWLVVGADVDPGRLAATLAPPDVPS

[2] = system: Mycobacterium vanbaalenii; experiment: Growth inhibition of Mycobacterium vanbaalenii at 50 uM up to 24 hrs; assay type: functional; conditions: Mycolicibacterium vanbaalenii
Method in brief: (§1)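 Mycobacteria grown overnight or 2 days at 37 C, 300 rpm in 3.7% brain heart infusion broth; M. smegmatis diluted 8x before seeding. Diluted culture incubated with compound (M. vanbaalenii 50 uM, M. smegmatis 100 uM). Controls: 0.3% DMSO (negative), isoniazid (positive). A595 read at 4, 8, 18, 24 h. Mean ± SEM of four experiments; Dunnett's test.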

[3] = biological target: T2, Enoyl-[acyl-carrier-protein] reductase [NADH] (Mycobacterium tuberculosis, UniProt P9WGR1); experiment: Inhibition of Mycobacterium tuberculosis InhA
T2 sequence (P9WGR1 whole entry): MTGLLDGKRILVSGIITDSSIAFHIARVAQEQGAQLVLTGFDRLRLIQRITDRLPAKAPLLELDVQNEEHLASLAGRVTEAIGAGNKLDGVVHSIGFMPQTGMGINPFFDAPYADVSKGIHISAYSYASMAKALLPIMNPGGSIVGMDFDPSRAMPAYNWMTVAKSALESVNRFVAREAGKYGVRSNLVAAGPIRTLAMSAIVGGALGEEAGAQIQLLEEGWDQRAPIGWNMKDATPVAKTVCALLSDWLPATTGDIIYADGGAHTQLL

[4] = system: Escherichia coli; experiment: Toxicity against Escherichia coli BL21 at 50 uM after 24 hrs
[5] = system: Mycolicibacterium smegmatis; experiment: Growth inhibition of Mycobacterium smegmatis at 100 uM after 24 hrs; assay type: functional, organism-based; method in brief: as §1
[6] = system: Mycobacterium vanbaalenii; experiment: Antimycobacterial activity against Mycobacterium vanbaalenii incubated up to 24 hrs; assay type: functional, Mycolicibacterium vanbaalenii
Method in brief: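 M. vanbaalenii grown overnight or 2 days at 37 C, 300 rpm in 3.7% brain heart infusion broth, diluted, then incubated in medium with compound across a dose range. Growth read as A595 at 4, 8, 18 and 24 h; growth rate (%) taken from 24 h culture. IC50 from dose-response; mean ± SD, four independent experiments.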

[7] = system: Mycobacterium vanbaalenii; experiment: Growth inhibition of Mycobacterium vanbaalenii at 50 uM after 18 hrs; assay type: functional; conditions: Mycolicibacterium vanbaalenii; method in brief: as §1
[8] = system: Escherichia coli; experiment: Toxicity against Escherichia coli JM 109 at 50 uM after 24 hrs; assay type: organism-based; conditions: in vivo
[9] = Cytotoxicity against human SH-SY5Y at 50 uM after 2 days by CCK8 assay; assay type: cell-based; conditions: 48 h
Method in brief: (§2)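 MDCK (5.0 x 10^3/well) and SH-SY5Y (1.5 x 10^4/well) in DMEM with 10% FBS, penicillin/streptomycin, 2 mM glutamine. Starved in 0.25% FBS (MDCK overnight, SH-SY5Y 2 days), then given compound at 50 uM in 0.25% FBS medium. Exposure: MDCK 1 day, SH-SY5Y 2 days. CCK-8 added, 3 h, WST-8 formazan A450. Isoniazid 50 uM control; mean ± SEM, n=4; Dunnett's test.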

[10] = system: MDCK; experiment: Cytotoxicity against MDCK at 50 uM after 1 day by CCK8 assay; assay type: cell-based, Canis lupus familiaris; conditions: dog, 24 h; method in brief: as §2

Structure (SMILES)	growth inhibition (GI) [2]	growth inhibition (GI) [5]	IC50 [6] [µM]	growth inhibition (GI) [7]	further results
Cc1cn([C@H]2C[C@H](CN=[N+]=[N-])[C@@H](COP(=O)(O)O)O2)c(=O)[nH]c1=O	–	–	–	–	Ki [1]: 10 µM
CCCCc1cc(=O)oc2cc(OCC(=O)OCC)c(Cl)cc12	inactive	–	–	–	–
NC(=O)C1=CN([C@@H]2O[C@H](COP(=O)(O)OP(=O)(O)OC[C@H]3O[C@@H](n4cnc5c(N)ncnc54)[C@H](O)[C@@H]3O)[C@@H](O)[C@H]2O)C=C[C@H]1C(=O)c1ccncc1	–	–	–	–	Ki [3]: 0.00075 µM
O=C(Nc1ccc(OCc2ccccc2)cc1)C1CCN(C(=O)c2ccc([N+](=O)[O-])cc2)CC1	inactive	–	–	–	–
CC(C)Oc1cccc(-c2cc(C(=O)NCCc3ccc(S(N)(=O)=O)cc3)c3ccccc3n2)c1	Active	Active	15	Active	Activity [4]: Non-toxic; Activity [8]: Non-toxic; Activity [9]: Non-toxic; Activity [10]: Non-toxic
CCc1cc(=O)oc2cc(OCC(=O)OCc3ccccc3)c(Cl)cc12	Active	inactive	–	Active	–
CCOc1ccc(NC(=O)CSc2nc3ccc(NC(=O)c4ccccc4C)cc3s2)cc1	inactive	–	–	–	–
O=C(Oc1cccc2cccnc12)c1ccc(S(=O)(=O)c2ccc(Cl)cc2)cc1	Active	Active	20	Active	Activity [4]: Non-toxic; Activity [8]: Non-toxic; Activity [9]: Non-toxic; Activity [10]: Non-toxic
COc1ccc(-c2cc3ccccc3oc2=O)cc1NC(=O)COc1ccc(Cl)cc1C	inactive	–	–	–	–
COC(=O)COc1ccc(NC(=O)c2ccc(C(C)(C)C)cc2)cc1	inactive	–	–	–	–
CCCc1cc(=O)oc2cc(OCC(=O)OCc3ccccc3)c(Cl)cc12	inactive	–	–	–	–
NNC(=O)c1ccncc1 [ISONIAZID]	–	Active	2.6	Active	–
Cc1ccc(Nc2nc(Nc3ccc(C)cc3)nc(Sc3nnc(C)s3)n2)cc1	Active	Active	22	Active	Activity [4]: Non-toxic; Activity [8]: Non-toxic; Activity [9]: Toxic; Activity [10]: Toxic
